Assays:
[1] = biological target: D(3) dopamine receptor (Homo sapiens, UniProt P35462); test: Displacement of [3H]spiperone from dopamine D3 receptor expressed in human HEK293 cells by liquid scintillation counter; format: cell-based
Method in brief: (§1)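 Stably transfected HEK293 membranes, 15 µg per tube, in duplicate. Competed against [3H]spiperone with increasing compound concentrations from 1 nM. Buffer 50 mM Tris, 4 mM MgCl2, pH 7.4; 30 °C for 50 min. Unlabelled spiperone defined nonspecific binding. Stopped by rapid GF/B filtration and washing with cold 50 mM Tris/5 mM EDTA.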

[2] = biological target: T1, D(2) dopamine receptor (Homo sapiens, UniProt P14416); test: Displacement of [3H]spiperone from dopamine D2 receptor expressed in human HEK293 cells by liquid scintillation counter; format: cell-based; method in brief: as §1
T1 sequence (P14416 whole entry): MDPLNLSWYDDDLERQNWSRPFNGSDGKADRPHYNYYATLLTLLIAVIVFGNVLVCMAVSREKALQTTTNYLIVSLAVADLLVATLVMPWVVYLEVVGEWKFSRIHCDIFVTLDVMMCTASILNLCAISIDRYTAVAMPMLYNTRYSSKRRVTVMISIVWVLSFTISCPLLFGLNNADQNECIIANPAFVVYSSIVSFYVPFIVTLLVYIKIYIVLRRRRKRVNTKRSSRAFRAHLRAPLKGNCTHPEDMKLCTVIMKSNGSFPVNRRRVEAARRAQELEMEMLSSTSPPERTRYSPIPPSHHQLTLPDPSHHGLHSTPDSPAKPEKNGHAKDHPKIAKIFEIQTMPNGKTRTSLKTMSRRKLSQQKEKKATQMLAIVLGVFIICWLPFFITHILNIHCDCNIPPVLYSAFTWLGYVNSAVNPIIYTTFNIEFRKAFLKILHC

[3] = biological target: T2, D(1A) dopamine receptor (Homo sapiens, UniProt P21728); test: Displacement of [3H]SCH23390 from dopamine D1 receptor expressed in human HEK293 cells at 10 uM by liquid scintillation counter; format: cell-based
T2 sequence (P21728 whole entry): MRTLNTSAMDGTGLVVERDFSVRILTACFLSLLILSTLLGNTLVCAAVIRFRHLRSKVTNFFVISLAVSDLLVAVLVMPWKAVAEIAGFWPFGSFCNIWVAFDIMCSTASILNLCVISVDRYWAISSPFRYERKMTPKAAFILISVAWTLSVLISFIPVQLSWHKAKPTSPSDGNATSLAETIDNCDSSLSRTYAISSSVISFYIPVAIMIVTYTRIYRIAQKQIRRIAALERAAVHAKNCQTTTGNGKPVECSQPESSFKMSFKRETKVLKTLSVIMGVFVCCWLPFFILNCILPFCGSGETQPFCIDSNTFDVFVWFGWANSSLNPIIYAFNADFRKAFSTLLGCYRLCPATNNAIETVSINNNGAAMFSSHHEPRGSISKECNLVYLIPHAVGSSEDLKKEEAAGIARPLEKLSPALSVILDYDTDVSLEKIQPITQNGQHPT

[4] = biological target: T2, D(1A) dopamine receptor; test: Displacement of [3H]SCH23390 from dopamine D1 receptor expressed in human HEK293 cells by liquid scintillation counter; format: cell-based
Method in brief: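 Membranes from stably transfected HEK293 cells, 15 µg per tube, in duplicate. Incubated with [3H]SCH23390 and increasing compound concentrations from 1 nM. Buffer 50 mM Tris, 4 mM MgCl2, pH 7.4; 50 min at 30 °C. Nonspecific binding with unlabelled SCH23390. Reaction started by adding membranes and stopped by GF/B filtration.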

[5] = biological target: T1, D(2) dopamine receptor; test: Displacement of [3H]spiperone from dopamine D2 receptor expressed in human HEK293 cells at 10 uM by liquid scintillation counter; format: cell-based
[6] = biological target: 5-hydroxytryptamine receptor 2A (Homo sapiens, UniProt P28223); test: Displacement of [3H]Ketanserin from 5-HT2A receptor expressed in CHO cells by liquid scintillation counter; format: cell-based
5-hydroxytryptamine receptor 2A, sequence (P28223 whole entry): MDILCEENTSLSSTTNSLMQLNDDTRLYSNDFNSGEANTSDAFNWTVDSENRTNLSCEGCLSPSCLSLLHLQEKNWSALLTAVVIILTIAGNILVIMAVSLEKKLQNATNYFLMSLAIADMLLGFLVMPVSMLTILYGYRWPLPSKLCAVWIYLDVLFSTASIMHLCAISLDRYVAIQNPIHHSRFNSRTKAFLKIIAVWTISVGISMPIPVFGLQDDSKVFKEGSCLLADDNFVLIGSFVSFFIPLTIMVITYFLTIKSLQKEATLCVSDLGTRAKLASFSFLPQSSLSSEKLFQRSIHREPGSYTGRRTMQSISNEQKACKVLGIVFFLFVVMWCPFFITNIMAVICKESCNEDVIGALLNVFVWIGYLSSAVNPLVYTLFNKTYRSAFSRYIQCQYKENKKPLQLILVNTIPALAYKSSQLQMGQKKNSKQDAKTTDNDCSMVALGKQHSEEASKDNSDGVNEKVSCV
Method in brief: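 Duplicate incubations of CHO membranes (15 µg per tube) with [3H]Ketanserin and a rising compound series starting at 1 nM. Run in 50 mM Tris, 4 mM MgCl2, pH 7.4, at 30 °C for 50 min. Unlabelled ketanserin gave nonspecific binding. Bound counts retained on GF/B filters after cold-buffer washing.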

[7] = biological target: T3, 5-hydroxytryptamine receptor 1A (Homo sapiens, UniProt P08908); test: Displacement of [3H]8-OH-DPAT from 5-HT1A receptor expressed in CHO cells by liquid scintillation counter; format: cell-based
T3 sequence (P08908 whole entry): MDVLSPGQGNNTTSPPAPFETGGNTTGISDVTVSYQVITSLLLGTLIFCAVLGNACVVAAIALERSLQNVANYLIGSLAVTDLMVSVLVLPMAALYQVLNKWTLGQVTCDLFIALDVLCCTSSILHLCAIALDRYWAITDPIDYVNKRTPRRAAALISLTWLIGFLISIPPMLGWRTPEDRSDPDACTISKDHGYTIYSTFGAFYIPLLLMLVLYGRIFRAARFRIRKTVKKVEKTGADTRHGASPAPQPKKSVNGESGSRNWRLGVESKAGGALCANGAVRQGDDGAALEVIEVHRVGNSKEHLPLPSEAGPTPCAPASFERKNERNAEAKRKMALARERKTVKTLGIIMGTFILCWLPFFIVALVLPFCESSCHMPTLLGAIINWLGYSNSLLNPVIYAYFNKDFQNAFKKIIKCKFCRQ
Method in brief: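 CHO cell membrane homogenates, 15 µg per tube, in duplicate tubes. Test compound at increasing concentrations from 1 nM with 0.7 nM [3H]8-OH-DPAT. Buffer 50 mM Tris, 4 mM MgCl2, pH 7.4. Incubated 50 min at 30 °C. Nonspecific binding defined with WAY100635. Stopped by GF/B filtration and cold Tris/EDTA wash.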

[8] = Selectivity ratio of Ki for 5-HT1A receptor to Ki for dopamine D3 receptor
[9] = Selectivity ratio of Ki for 5-HT2A receptor to Ki for 5-HT1A receptor

D(3) dopamine receptor, sequence (P35462 whole entry): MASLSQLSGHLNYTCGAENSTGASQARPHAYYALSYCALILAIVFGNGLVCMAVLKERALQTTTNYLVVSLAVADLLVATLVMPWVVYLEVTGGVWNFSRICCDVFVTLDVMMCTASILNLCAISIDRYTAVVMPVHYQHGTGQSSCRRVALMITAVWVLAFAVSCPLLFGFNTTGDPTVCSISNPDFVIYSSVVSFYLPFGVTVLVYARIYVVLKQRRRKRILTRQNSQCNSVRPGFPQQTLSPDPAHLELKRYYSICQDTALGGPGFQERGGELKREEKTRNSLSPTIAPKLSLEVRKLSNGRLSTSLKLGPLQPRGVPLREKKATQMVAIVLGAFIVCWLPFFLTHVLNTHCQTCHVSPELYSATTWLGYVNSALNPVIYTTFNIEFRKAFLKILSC

CCCN1CCc2cccc3c2[C@@H]1Cc1cccc(OCc2cn(CCCCN4CCN(c5ccccc5OC)CC4)nn2)c1-3
Ki [1]: 8 nM
Ki [2]: 293 nM
inhibition [3]: 66%

CCCN1CCc2cccc3c2[C@H]1Cc1cccc(OCc2cn(CCCCN4CCN(c5ccccc5OC)CC4)nn2)c1-3
Ki [4]: 1600 nM
Ki [1]: 9.18 nM
Ki [2]: 616 nM

CCCN1CCc2cccc3c2[C@@H]1Cc1cccc(OCCCn2cc(CCN4CCN(c5ccccc5OC)CC4)nn2)c1-3
Ki [1]: 1.82 nM
Ki [2]: 600 nM
inhibition [3]: 68%

CCCN1CCc2cccc3c2[C@H]1Cc1cccc(OCCCn2cc(CCN4CCN(c5ccccc5OC)CC4)nn2)c1-3
Ki [1]: 7.7 nM
Ki [2]: 770 nM
inhibition [3]: 54%

CCCN1CCc2cccc3c2[C@@H]1Cc1cccc(OCCCCN2CCN(c4ccccc4OC)CC2)c1-3
Ki [4]: 1170 nM
Ki [1]: 189 nM
Ki [2]: 174 nM

CCCN1CCc2cccc3c2[C@H]1Cc1cccc(OCCCCN2CCN(c4ccccc4OC)CC2)c1-3
Ki [4]: 1310 nM
Ki [1]: 23.4 nM
Ki [2]: 141 nM

C#CCOc1cccc2c1-c1cccc3c1C(C2)N(CCC)CC3 (racemic)
Ki [1]: 2400 nM
inhibition [5]: 28%

CCCN1CCc2cccc3c2C1Cc1cccc(OCc2cn(CCCN4CCN(c5ccccc5OC)CC4)nn2)c1-3 (racemic)
Ki [1]: 21 nM
Ki [2]: 1200 nM
inhibition [3]: 67%

CCCN1CCc2cccc3c2C1Cc1cccc(OCc2cn(CCCN4CCN(c5cccc(Cl)c5Cl)CC4)nn2)c1-3 (racemic)
Ki [4]: 2010 nM
Ki [1]: 35 nM
inhibition [5]: 40.5%

CCCN1CCc2cccc3c2C1Cc1cccc(OCc2cn(CCCN4CCN(c5ccccc5)CC4)nn2)c1-3 (racemic)
Ki [1]: 191 nM
inhibition [5]: 6%
inhibition [3]: 63%

CCCN1CCc2cccc3c2C1Cc1cccc(OCc2cn(CCCN4CCN(c5ncccn5)CC4)nn2)c1-3 (racemic)
Ki [1]: 539 nM
inhibition [5]: 13%
inhibition [3]: 32%

CCCN1CCc2cccc3c2C1Cc1cccc(OCc2cn(CCN4CCN(c5ccccc5OC)CC4)nn2)c1-3 (racemic)
Ki [1]: 44 nM
inhibition [5]: 19%
inhibition [3]: 35%

CCCN1CCc2cccc3c2C1Cc1cccc(OCc2cn(CCCCN4CCN(c5ccccc5OC)CC4)nn2)c1-3 (racemic)
Ki [6]: 174 nM
Ki [4]: 2700 nM
Ki [1]: 2.67 nM
Ki [7]: 9.68 nM
Ratio [8]: 3.6
Ki [2]: 661 nM
Ratio [9]: 18

CCCN1CCc2cccc3c2C1Cc1cccc(OCCCn2cc(CCCCN4CCN(c5ccccc5OC)CC4)nn2)c1-3 (racemic)
Ki [4]: 1900 nM
Ki [1]: 8.14 nM
Ki [2]: 206 nM

CCCN1CCc2cccc3c2C1Cc1cccc(OCCCn2cc(CCCN4CCN(c5ccccc5OC)CC4)nn2)c1-3 (racemic)
Ki [1]: 8.16 nM
inhibition [5]: 18%
inhibition [3]: 14%

CCCN1CCc2cccc3c2C1Cc1cccc(OCCCn2cc(CCN4CCN(c5ccccc5OC)CC4)nn2)c1-3 (racemic)
Ki [6]: 245 nM
Ki [1]: 1.14 nM
Ki [7]: 7.59 nM
Ratio [8]: 6.6
Ki [2]: 7380 nM
inhibition [3]: 64%
Ratio [9]: 32

CCCN1CCc2cccc3c2C1Cc1cccc(OCCCn2cc(CN4CCN(c5ccccc5OC)CC4)nn2)c1-3 (racemic)
Ki [1]: 281 nM
inhibition [5]: 51%
inhibition [3]: 42%

CCCN1CCc2cccc3c2C1Cc1cccc(OCCCNCCCO)c1-3 (racemic)
Ki [1]: 4510 nM
inhibition [5]: 9%
inhibition [3]: 44%

CCCN1CCc2cccc3c2C1Cc1cccc(OCCCCN2CCN(c4ccccc4OC)CC2)c1-3 (racemic)
Ki [6]: 100000 nM
Ki [4]: 735 nM
Ki [1]: 19.9 nM
Ki [7]: 58 nM
Ki [2]: 88 nM

CCCN1CCc2cccc3c2C1Cc1cccc(OCCCN(CCCN2CCN(c4ccccc4OC)CC2)S(C)(=O)=O)c1-3 (racemic)
Ki [4]: 910 nM
Ki [1]: 102 nM
Ki [2]: 399 nM

From ChEMBL document CHEMBL1681760, “Further SAR study on 11-O-substituted aporphine analogues: identification of highly potent dopamine D3 receptor ligands” (Bioorg Med Chem, 2011)
